# From ChEMBL document CHEMBL1139053, “Quantitative structure-activity relationship (QSAR) of indoloacetamides as inhibitors of human isoprenylcysteine carboxyl methyltransferase” (Bioorg Med Chem Lett, 2007)
# Molecular target: Protein-S-isoprenylcysteine O-methyltransferase (Homo sapiens, UniProt O60725)
# Assay: Inhibition of ICMT expressed in Sf9 cells
# In short: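 Sf9 membranes carrying ICMT added to start reactions with biotin-S-farnesyl L-cysteine and [3H]AdoMet in 100 mM Hepes pH 7.4, 5 mM MgCl2; 37 °C, 20 min; stopped with 10% Tween 20. [3H]methyl on substrate captured on streptavidin beads overnight at 4 °C, washed in phosphate-buffered NaCl, scintillation counted.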
# Chain of Protein-S-isoprenylcysteine O-methyltransferase (O60725 whole entry): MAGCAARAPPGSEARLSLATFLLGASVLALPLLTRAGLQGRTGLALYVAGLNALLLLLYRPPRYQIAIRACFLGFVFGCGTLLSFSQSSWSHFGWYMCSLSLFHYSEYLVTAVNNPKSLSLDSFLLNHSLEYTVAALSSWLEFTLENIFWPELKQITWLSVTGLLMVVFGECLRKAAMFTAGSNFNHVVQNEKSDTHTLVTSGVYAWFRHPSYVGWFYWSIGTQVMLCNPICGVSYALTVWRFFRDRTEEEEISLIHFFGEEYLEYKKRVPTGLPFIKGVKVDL
row,Structure (SMILES),IC50
1,CCOc1cccc(-c2ccc3c(c2)c(CC(N)=O)cn3Cc2cccc(C(F)(F)F)c2)c1,4.9 µM
2,Cc1cccc(-c2ccc3[nH]cc(CC(N)=O)c3c2)c1,100 µM
3,CCCCCCn1cc(CC(N)=O)c2cc(-c3ccc(F)c(Cl)c3)ccc21,9.33 µM
4,CCOc1cccc(-c2ccc3[nH]cc(CC(N)=O)c3c2)c1,100 µM
5,CCCCCCCCn1cc(CC(N)=O)c2cc(-c3ccc(C)cc3)ccc21,10.7 µM
6,CCCCCCn1cc(CC(N)=O)c2cc(-c3cccc(F)c3)ccc21,12.9 µM
7,CCCCCCCCn1cc(CC(N)=O)c2cc(-c3ccc(F)c(Cl)c3)ccc21,7.08 µM
8,NC(=O)Cc1cn(Cc2ccccc2)c2ccc(-c3cccc(F)c3)cc12,10.7 µM
9,CC(C)Cn1cc(CC(N)=O)c2cc(-c3cc(C(F)(F)F)cc(C(F)(F)F)c3)ccc21,25.7 µM
10,CCCCCCn1cc(CC(N)=O)c2cc(-c3ccc(C)cc3)ccc21,7.41 µM
11,NC(=O)Cc1cn(Cc2cccc(C(F)(F)F)c2)c2ccc(-c3ccc(F)c(Cl)c3)cc12,6.17 µM
12,Cc1ccc(-c2ccc3c(c2)c(CC(N)=O)cn3CC(C)C)cc1,9.77 µM
13,Cc1cccc(-c2ccc3c(c2)c(CC(N)=O)cn3CC(C)C)c1,15.8 µM
14,CCCCCCCCn1cc(CC(N)=O)c2cc(-c3cccc(OCC)c3)ccc21,2.19 µM
15,Cc1cccc(-c2ccc3c(c2)c(CC(N)=O)cn3Cc2ccc3ccccc3c2)c1,17.4 µM
16,NC(=O)Cc1cn(CC2CC2)c2ccc(-c3cccc(F)c3)cc12,14.8 µM
17,CCCCCCn1cc(CC(N)=O)c2cc(-c3ccc(Oc4ccccc4)cc3)ccc21,100 µM
18,CCCCCCCCn1cc(CC(N)=O)c2cc(-c3ccccc3OC)ccc21,6.03 µM

row,Structure (SMILES),IC50
1,COc1ccccc1-c1ccc2c(c1)c(CC(N)=O)cn2CCCOc1ccccc1,100 µM
2,CC(C)Cn1cc(CC(N)=O)c2cc(-c3ccc(F)c(Cl)c3)ccc21,9.12 µM
3,COc1ccccc1-c1ccc2c(c1)c(CC(N)=O)cn2CC1CC1,16.2 µM
4,NC(=O)Cc1cn(Cc2cccc(C(F)(F)F)c2)c2ccc(-c3cccc(F)c3)cc12,5.75 µM
5,NC(=O)Cc1cn(Cc2ccccc2)c2ccc(-c3ccc(F)c(Cl)c3)cc12,10.5 µM
6,CCCCCCCCn1cc(CC(N)=O)c2cc(-c3cccc(F)c3)ccc21,2.4 µM
7,CCCCCCn1cc(CC(N)=O)c2cc(-c3ccccc3OC)ccc21,8.13 µM
8,NC(=O)Cc1cn(CCCOc2ccccc2)c2ccc(-c3cccc(F)c3)cc12,100 µM
9,Cc1cccc(-c2ccc3c(c2)c(CC(N)=O)cn3CCCOc2ccccc2)c1,100 µM
10,COc1ccccc1-c1ccc2c(c1)c(CC(N)=O)cn2Cc1ccccc1,13.2 µM
11,CC(C)Cn1cc(CC(N)=O)c2cc(-c3cccc(F)c3)ccc21,3.72 µM
12,Cc1cccc(-c2ccc3c(c2)c(CC(N)=O)cn3Cc2ccccc2)c1,6.46 µM
13,NC(=O)Cc1cn(Cc2ccc3ccccc3c2)c2ccc(-c3cc(C(F)(F)F)cc(C(F)(F)F)c3)cc12,100 µM
14,COc1ccccc1-c1ccc2[nH]cc(CC(N)=O)c2c1,100 µM
15,CCCCCCn1cc(CC(N)=O)c2cc(-c3cccc(C)c3)ccc21,7.41 µM
16,NC(=O)Cc1c[nH]c2ccc(-c3cc(C(F)(F)F)cc(C(F)(F)F)c3)cc12,100 µM
17,NC(=O)Cc1cn(CC2CC2)c2ccc(-c3ccc(Oc4ccccc4)cc3)cc12,100 µM
18,NC(=O)Cc1cn(CC2CC2)c2ccc(-c3cc(C(F)(F)F)cc(C(F)(F)F)c3)cc12,100 µM

# The remaining lines, values ahead:
row,IC50,Structure (SMILES)
1,5.01 µM,CC(C)(C)c1ccc(Cn2cc(CC(N)=O)c3cc(-c4cccc(F)c4)ccc32)cc1
2,100 µM,NC(=O)Cc1cn(Cc2cccc(C(F)(F)F)c2)c2ccc(-c3ccc(Oc4ccccc4)cc3)cc12
3,37.2 µM,CCCCCCCCn1cc(CC(N)=O)c2cc(-c3cc(C(F)(F)F)cc(C(F)(F)F)c3)ccc21
4,29.5 µM,CC(C)(C)c1ccc(Cn2cc(CC(N)=O)c3cc(-c4cc(C(F)(F)F)cc(C(F)(F)F)c4)ccc32)cc1
5,12.6 µM,CCOc1cccc(-c2ccc3c(c2)c(CC(N)=O)cn3Cc2ccc(C(C)(C)C)cc2)c1
6,9.12 µM,Cc1cccc(-c2ccc3c(c2)c(CC(N)=O)cn3CC2CC2)c1
7,100 µM,Cc1ccc(-c2ccc3[nH]cc(CC(N)=O)c3c2)cc1
8,100 µM,NC(=O)Cc1cn(Cc2cccc(C(F)(F)F)c2)c2ccc(-c3cc(C(F)(F)F)cc(C(F)(F)F)c3)cc12
9,6.61 µM,CCCCCCn1cc(CC(N)=O)c2cc(-c3cccc(OCC)c3)ccc21
10,6.17 µM,COc1ccccc1-c1ccc2c(c1)c(CC(N)=O)cn2Cc1cccc(C(F)(F)F)c1
11,5.75 µM,NC(=O)Cc1cn(CC2CC2)c2ccc(-c3ccc(F)c(Cl)c3)cc12
12,6.46 µM,CCOc1cccc(-c2ccc3c(c2)c(CC(N)=O)cn3CC2CC2)c1
13,100 µM,NC(=O)Cc1cn(CCCOc2ccccc2)c2ccc(-c3ccc(Oc4ccccc4)cc3)cc12
14,6.46 µM,Cc1ccc(-c2ccc3c(c2)c(CC(N)=O)cn3Cc2cccc(C(F)(F)F)c2)cc1
15,8.32 µM,CCOc1cccc(-c2ccc3c(c2)c(CC(N)=O)cn3Cc2ccc3ccccc3c2)c1
16,100 µM,NC(=O)Cc1cn(CCCOc2ccccc2)c2ccc(-c3cc(C(F)(F)F)cc(C(F)(F)F)c3)cc12
17,19.5 µM,Cc1ccc(-c2ccc3c(c2)c(CC(N)=O)cn3Cc2ccc3ccccc3c2)cc1
18,100 µM,NC(=O)Cc1c[nH]c2ccc(-c3ccc(F)c(Cl)c3)cc12
19,7.59 µM,CC(C)(C)c1ccc(Cn2cc(CC(N)=O)c3cc(-c4ccc(F)c(Cl)c4)ccc32)cc1
20,39.8 µM,NC(=O)Cc1c[nH]c2ccc(-c3cccc(F)c3)cc12
21,7.94 µM,Cc1cccc(-c2ccc3c(c2)c(CC(N)=O)cn3Cc2cccc(C(F)(F)F)c2)c1
22,100 µM,NC(=O)Cc1cn(Cc2ccc3ccccc3c2)c2ccc(-c3ccc(Oc4ccccc4)cc3)cc12
23,6.17 µM,CCOc1cccc(-c2ccc3c(c2)c(CC(N)=O)cn3CC(C)C)c1
24,21.9 µM,COc1ccccc1-c1ccc2c(c1)c(CC(N)=O)cn2CC(C)C
